According to ChEMBL document CHEMBL1122652, “Intensely potent morpholinyl anthracyclines” (J Med Chem, 1984):
Activity calls are given as the source filed them.

Tests used:
[1] = tested on: Nucleic Acid; experiment: Inhibition of [3H]uridine incorporation into proliferating L1210 cells.; type: functional, cell-based; settings: Mus musculus
Procedure, shortened: (§1)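 Actively growing L1210 cells in culture were exposed to drug, which was first dissolved in Me2SO and diluted to 1% Me2SO final. Incorporation of [3H]thymidine into DNA or [3H]uridine into RNA was measured. ED50 is the drug concentration giving 50% inhibition.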

[2] = tested on: Nucleic Acid; experiment: Inhibition of [3H]thymidine incorporation into proliferating L1210 cells.; type: functional, cell-based; settings: Mus musculus; procedure, shortened: as §1
[3] = Partition coefficient (log P) was the log of ratio of concentration in octanol / water partitioned concentration in phosphate buffer at pH 7.4.; type: physicochemical
[4] = tested on: Calf thymus DNA; experiment: (§2) Effect on thermal denaturation temperature (delta Tm) of helical DNA; type: nucleic-acid assay; settings: Bos taurus
Procedure, shortened: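 ΔTm was taken as the Tm of the drug–calf thymus DNA complex minus the Tm of DNA alone. Drug was at 5.2 × 10^-6 M in 0.01 M phosphate buffer (pH 7) containing EDTA and 5% Me2SO. Values below 1 were considered insignificant binding.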

[5] = tested on: Mus musculus; experiment: Antitumor activity against mice baering P388 leukemia (10e6 cells) implanted ip on day 0, after treatment with three ip doses (0.5 mg/kg) on day 5,9,13 when tumor became systemic.; type: functional
[6] = tested on: Calf thymus DNA; experiment: Change in thermal denaturation temperature of calf thymus DNA; type: nucleic-acid assay; settings: Bos taurus
Procedure, shortened: (§3)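 Calf thymus DNA with drug at 5.2 X 10^-6 M in 0.01 M phosphate buffer pH 7 containing EDTA and 5% Me2SO. ΔTm is the thermal denaturation temperature of the DNA–drug complex minus that of DNA alone. Values <1 count as insignificant binding.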

[7] = tested on: Calf thymus DNA; experiment: as §2; type: functional; settings: Bos taurus; procedure, shortened: as §3
[8] = tested on: Mus musculus; experiment: Antitumor activity (treated/control) against mice bearing L1210 leukemia implanted ip on day 0, after treatment with single ip dose 0.025 mg/kg on day 1.; type: functional; settings: route intraperitoneal
Procedure, shortened: (§4)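 Mice tumour-implanted on day 0 as in the P388 ip screen. Dosing was iv for P388 (day 1), po for P388 (days 1, 5, 9), and ip for L1210 (day 1) and for B16 melanoma (days 1, 5, 9). Efficacy is T/C % of mean survival time of treated over control mice, at the optimum dose.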

[9] = tested on: Mus musculus; experiment: Antitumor activity (treated/control) against mice bearing P388 leukemia implanted ip on day 0, after treatment with three po doses 0.1 mg/kg on days1,5,9 when the tumor had become systemic; type: functional; procedure, shortened: as §4
[10] = tested on: Mus musculus; experiment: Antitumor activity (treated/control) against mice bearing B16 melanoma implanted ip on day 0, after treatment with 3 ip doses 0.0063 mg/kg on day 1,5,9 when tumor had become systemic.; type: functional; settings: route intraperitoneal; procedure, shortened: as §4
[11] = tested on: Mus musculus; experiment: Antitumor activity (treated/control) against mice bearing P388 leukemia implanted ip on day 0, after treatment with single iv dose 0.05 mg/kg on day 1.; type: functional; procedure, shortened: as §4
[12] = tested on: Mus musculus; experiment: Antitumor activity against mice baering P388 leukemia (10e6 cells) implanted ip on day 0, after treatment with single ip dose 0.25 mg/kg on day 1.; type: functional; settings: route intraperitoneal
Procedure, shortened: (§5)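 Mice implanted ip with 10^6 P388 leukemia cells on day 0, then dosed ip either once on day 1 or on days 5, 9 and 13 once the tumour was systemic. Efficacy is T/C, the mean survival time of treated over control mice, expressed as %. T/C > 120% counts as active. The optimum dose is reported.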

[13] = tested on: Mus musculus; experiment: Antitumor activity against mice bearing P388 leukemia implanted ip on day 0, after treatment with three po doses on day 1,5,9 when the tumor had become systemic; Inactive; type: functional, organism-based
[14] = tested on: Mus musculus; experiment: Antitumor activity against mice bearing B16 melanoma implanted ip on day 0, after treatment with three ip doses 10 mg/kg on day 1,5,9 when tumor had become systemic.; type: functional; settings: route intraperitoneal
[15] = tested on: Mus musculus; experiment: Antitumor activity against mice baering P388 leukemia (10e6 cells) implanted ip on day 0, after treatment with single ip dose 7.5 mg/kg on day 1.; type: functional; settings: route intraperitoneal
[16] = tested on: Mus musculus; experiment: Antitumor activity against mice baering P388 leukemia (10e6 cells) implanted ip on day 0, after treatment with three ip doses (8 mg/kg) on day 5,9,13 when tumor became systemic.; type: functional
[17] = tested on: Mus musculus; experiment: Antitumor activity against mice bearing L1210 leukemia implanted ip on day 0, after treatment with single ip dose 10 mg/kg on day 1.; type: functional; settings: route intraperitoneal
[18] = tested on: Mus musculus; experiment: Antitumor activity against mice bearing P388 leukemia implanted ip on day 0, after treatment with single iv dose 10 mg/kg on day 1.; type: functional
[19] = tested on: Mus musculus; experiment: Antitumor activity against mice baering P388 leukemia (10e6 cells) implanted ip on day 0, after treatment with single ip dose 0.05 mg/kg on day 1.; type: functional; settings: route intraperitoneal; procedure, shortened: as §5
[20] = tested on: Mus musculus; experiment: Antitumor activity against mice baering P388 leukemia (10e6 cells) implanted ip on day 0, after treatment with three ip doses (50 mg/kg) on day 5,9,13 when tumor became systemic.; type: functional; procedure, shortened: as §5
[21] = tested on: Mus musculus; experiment: Antitumor activity against mice baering P388 leukemia (10e6 cells) implanted ip on day 0, after treatment with three ip doses (0.2 mg/kg) on day 5,9,13 when tumor became systemic.; type: functional; procedure, shortened: as §5
[22] = tested on: Mus musculus; experiment: Antitumor activity against mice baering P388 leukemia (10e6 cells) implanted ip on day 0, after treatment with single ip dose 4.0 mg/kg on day 1.; type: functional; settings: route intraperitoneal; procedure, shortened: as §5
[23] = tested on: Mus musculus; experiment: Antitumor activity against mice baering P388 leukemia (10e6 cells) implanted ip on day 0, after treatment with single ip dose 0.4 mg/kg on day 1.; type: functional; settings: route intraperitoneal

For `COc1cccc2c1C(=N)c1c(O)c3c(c(O)c1C2=O)C[C@@](O)(C(=O)CO)CC3OC1CC(N2CCOCC2C#N)C(O)C(C)O1` (stereo not given in full), which ED50 [1] is on record?
Its ED50 is 4.7 nM.

What about the ED50 [2] of the same molecule?
The ED50 was 31 nM.

What about the logD [3] of the same molecule?
The logD was 1.97.

What about the ΔTm [4] of the same molecule?
Its ΔTm is 3.2 °C.

What about the T/C [5] of the same molecule?
Its T/C is 157%.

For `COc1cccc2c1C(=O)c1c(O)c3c(c(O)c1C2=O)C[C@@](O)(C(C)O)CC3OC1CC(N2CCOCC2C#N)C(O)C(C)O1` (stereo not given in full), which ED50 [1] is on record?
The ED50 was 2 nM.

What about the ED50 [2] of the same molecule?
The ED50 was 19 nM.

And the ΔTm [6]?
The ΔTm was 4.2 °C.

With `COc1cccc2c1C(=O)c1c(O)c3c(c(O)c1C2=O)C[C@@](O)(C(=O)CO)CC3OC1CC(N2CCOCC2C#N)C(O)C(C)O1` (stereo not given in full) as the molecule, how does the ΔTm [7] read?
Its ΔTm is 8.7 °C.

What about the ED50 [1] of the same molecule?
Its ED50 is 0.53 nM.

And the ED50 [2]?
Its ED50 is 3 nM.

And the T/C [8]?
The T/C was 164%.

What about the T/C [9] of the same molecule?
The T/C was greater than 158%.

And the T/C [10]?
Its T/C is greater than 148%.

What about the T/C [11] of the same molecule?
The T/C was 152%.

For `COc1cccc2c1C(=O)c1c(O)c3c(c(O)c1C2=O)C[C@@](O)(C(C)=O)CC3OC1CC(N2CCOCC2)C(O)C(C)O1.Cl` (stereo not given in full), which T/C [12] is on record?
The T/C was 155%.

What about the ED50 [1] of the same molecule?
The ED50 was 100 nM.

And the ED50 [2]?
The ED50 was 760 nM.

What about the logD [3] of the same molecule?
Its logD is 2.31.

What about the ΔTm [6] of the same molecule?
The ΔTm was 6.6 °C.

Which ED50 [1] does the source give for `COc1cccc2c1C(=O)c1c(O)c3c(c(O)c1C2=O)C[C@@](O)(C(=O)CO)C[C@@H]3O[C@H]1C[C@H](N)[C@H](O)[C@H](C)O1.Cl` [DOXORUBICIN HYDROCHLORIDE] here?
The ED50 was 580 nM.

And the ED50 [2]?
Its ED50 is 1600 nM.

What about the T/C [13] of the same molecule?
Its T/C is “inactive”.

What about the T/C [14] of the same molecule?
Its T/C is 278%.

And the T/C [15]?
The T/C was 252%.

And the ΔTm [6]?
Its ΔTm is 12.8 °C.

What about the T/C [16] of the same molecule?
Its T/C is 160%.

What about the T/C [17] of the same molecule?
The T/C was 185%.

What about the T/C [18] of the same molecule?
Its T/C is 178%.

With `COc1cccc2c1C(=O)c1c(O)c3c(c(O)c1C2=O)C[C@@](O)(C(=O)CO)CC3OC1CC(N2CCOCC2)C(O)C(C)O1.Cl` (stereo not given in full) as the molecule, how does the ED50 [1] read?
The ED50 was 170 nM.

What about the ED50 [2] of the same molecule?
The ED50 was 710 nM.

And the T/C [19]?
Its T/C is 182%.

What about the logD [3] of the same molecule?
Its logD is 1.73.

And the ΔTm [6]?
The ΔTm was 9.6 °C.

Which T/C [12] does the source give for `COc1cccc2c1C(=O)c1c(O)c3c(c(O)c1C2=O)C[C@@](O)(C(C)=O)CC3OC1CC(N2CCOCC2C#N)C(O)C(C)O1` (stereo not given in full) here?
Its T/C is 175%.

What about the ED50 [1] of the same molecule?
The ED50 was 2 nM.

What about the ED50 [2] of the same molecule?
Its ED50 is 12 nM.

And the ΔTm [6]?
The ΔTm was 6.3 °C.

Which results are given for `COc1cccc2c1C(=N)c1c(O)c3c(c(O)c1C2=O)C[C@@](O)(C(O)CO)CC3OC1CC(N2CCOCC2)C(O)C(C)O1.Cl` (stereo not given in full)?
T/C [20]: >161%; ED50 [1]: 24000 nM; ED50 [2]: > 100000 nM; logD [3]: 1.43; ΔTm [6]: 1.6 °C

Which results are given for `COc1cccc2c1C(=O)c1c(O)c3c(c(O)c1C2=O)C[C@@](O)(C(C)O)CC3OC1CC(N2CCOCC2)C(O)C(C)O1` (stereo not given in full)?
ED50 [1]: 530 nM; ED50 [2]: 2200 nM; logD [3]: 2.03; ΔTm [6]: 4.1 °C

With `COc1cccc2c1C(=N)c1c(O)c3c(c(O)c1C2=O)C[C@@](O)(C(O)CO)CC3OC1CC(N2CCOCC2C#N)C(O)C(C)O1` (stereo not given in full) as the molecule, how does the ED50 [1] read?
The ED50 was 75 nM.

And the ED50 [2]?
Its ED50 is 580 nM.

And the ΔTm [4]?
The ΔTm was 0.8 °C.

Which results are given for `COc1cccc2c1C(=O)c1c(O)c3c(c(O)c1C2=O)C[C@@](O)(C(C)=O)C[C@@H]3O[C@H]1C[C@H](N)[C@H](O)[C@H](C)O1.Cl` [DAUNORUBICIN HYDROCHLORIDE]?
ED50 [1]: 330 nM; ED50 [2]: 660 nM; logD [3]: 0.66; ΔTm [6]: 10.5 °C; T/C [16]: 130%

For `COc1cccc2c1C(=O)c1c(O)c3c(c(O)c1C2=O)C[C@@](O)(C(O)CO)CC3OC1CC(N2CCOCC2C#N)C(O)C(C)O1` (stereo not given in full), which ED50 [1] is on record?
The ED50 was 3 nM.

And the ED50 [2]?
Its ED50 is 21 nM.

What about the T/C [19] of the same molecule?
Its T/C is 183%.

What about the logD [3] of the same molecule?
The logD was 1.56.

And the ΔTm [6]?
The ΔTm was 4.5 °C.

What about the T/C [21] of the same molecule?
Its T/C is 150%.

Which ED50 [1] does the source give for `COc1cccc2c1C(=N)c1c(O)c3c(c(O)c1C2=O)C[C@@](O)(C(=O)CO)CC3OC1CC(N2CCOCC2)C(O)C(C)O1.Cl` (stereo not given in full) here?
The ED50 was 1300 nM.

What about the ED50 [2] of the same molecule?
Its ED50 is 2600 nM.

What about the T/C [22] of the same molecule?
Its T/C is greater than 215%.

And the logD [3]?
The logD was 1.8.

What about the ΔTm [6] of the same molecule?
Its ΔTm is 4.3 °C.

Which results are given for `COc1cccc2c1C(=O)c1c(O)c3c(c(O)c1C2=O)C[C@@](O)(C(O)CO)CC3OC1CC(N2CCOCC2)C(O)C(C)O1.Cl` (stereo not given in full)?
ED50 [1]: 3300 nM; ED50 [2]: 7500 nM; T/C [23]: >145%; ΔTm [6]: 3.9 °C
